Test results as given in ChEMBL document CHEMBL1143876, “Synthesis, analgesic, anti-inflammatory, and antimicrobial activity of some novel pyrimido[4,5-b]quinolin-4-ones” (2008).

Experiments:
Rattus norvegicus [1] = experiment: Antiinflammatory activity against carrageenan-induced paw edema in Sprague-Dawley rat at 10 mg/kg, po after 2 hrs; type: functional
In short: (§1)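 Adult male rats, 150–180 g, six per group. Oral dose 1 h before 0.1 ml 1% carrageenin sc into the left hind footpad: test agents 15 mg/kg as suspension, indomethacin 10 mg/kg; vehicle 10% Tween 80. Paw volume by plethysmometer before injection, then hourly for 4 h. Edema % = (Vt−Vc)/Vc; inhibition % = (Ec−Et)/Ec. Potency taken relative to indomethacin. Means ± SE.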

Rattus norvegicus [2] = experiment: Antiinflammatory activity against carrageenan-induced paw edema in Sprague-Dawley rat at 10 mg/kg, po after 3 hrs; type: functional; in short: as §1
Rattus norvegicus [3] = experiment: Antiinflammatory activity against carrageenan-induced paw edema in Sprague-Dawley rat at 10 mg/kg, po after 1 hr; type: functional; in short: as §1
Rattus norvegicus [4] = experiment: Antiinflammatory activity against carrageenan-induced paw edema in Sprague-Dawley rat at 10 mg/kg, po after 4 hrs; type: functional; in short: as §1
Rattus norvegicus [5] = experiment: Antiinflammatory activity against carrageenan-induced paw edema in Sprague-Dawley rat at 15 mg/kg, po after 2 hrs; type: functional; in short: as §1
Staphylococcus aureus [6] = experiment: Antimicrobial activity against Staphylococcus aureus at 50 ug/disk after 24 to 28 hrs; type: functional; conditions: read-out: IZ
In short: (§2)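 Agar disk diffusion: 5 mm paper disks loaded with 50 µg/disk in DMSO. Inhibition zones read after 24–28 h at 37 °C for bacteria, or 5 days at 28 °C for clinical Candida isolates grown on Sabouraud dextrose agar. Zone graded 6–10 mm slight, 11–15 mm moderate, >15 mm high. Reference disks: nalidixic acid 30 µg, nystatin 100 U.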

Rattus norvegicus [7] = experiment: Antiinflammatory activity against carrageenan-induced paw edema in Sprague-Dawley rat at 15 mg/kg, po after 3 hrs; type: functional; in short: as §1
Rattus norvegicus [8] = experiment: Antiinflammatory activity against carrageenan-induced paw edema in Sprague-Dawley rat at 15 mg/kg, po relative to indomethacin after 4 hrs; type: functional; in short: as §1
Rattus norvegicus [9] = experiment: Antiinflammatory activity against carrageenan-induced paw edema in Sprague-Dawley rat at 15 mg/kg, po relative to indomethacin after 1 hr; type: functional; in short: as §1
Escherichia coli [10] = experiment: Antimicrobial activity against Escherichia coli; type: functional
In short: (§3)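 MIC found by disk diffusion using disks carrying varying amounts of compound per disk, in DMSO. Incubated 24–28 h at 37 °C for bacteria and 5 days at 28 °C for Candida. MIC given in µg/disk.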

Pseudomonas aeruginosa [11] = experiment: Antimicrobial activity against Pseudomonas aeruginosa; type: functional; in short: as §3
Mus musculus [12] = experiment: Analgesic activity in Swiss albino mouse assessed as reaction time at 15 mg/kg, po after 90 mins by hot plate test; type: functional
In short: (§4)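 Mice of both sexes, 25–30 g, on a hot plate at 53 ± 0.5 °C; reaction time taken to hind-paw lick or jump, 60 s cut-off. Baseline read before dosing. Oral dosing in 10% v/v Tween 80 in water: test agents 15 mg/kg, acetylsalicylic acid 100 mg/kg. Re-read at 15, 30, 60 and 90 min; means ± SE.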

Mus musculus [13] = experiment: Analgesic activity against acetic acid-induced abdominal constriction in Swiss albino mouse at 15 mg/kg, po after 20 mins by writhing test relative to acetylsalicylic acid; type: functional, Abdomen
In short: (§5)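 Mice of both sexes, 25–30 g, dosed orally in 10% v/v Tween 80 in water. Test agents were given at 15 mg/kg and acetylsalicylic acid at 100 mg/kg. 30 min later, 0.7% acetic acid (10 ml/kg) ip. Writhes counted over 20 min; six per group. % protection = (control mean − treated mean)/control mean ×100; means ± SE.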

Mus musculus [14] = experiment: Analgesic activity in Swiss albino mouse assessed as reaction time at 15 mg/kg, po after 60 mins by hot plate test; type: functional; in short: as §4
Rattus norvegicus [15] = experiment: Antiinflammatory activity against carrageenan-induced paw edema in Sprague-Dawley rat at 15 mg/kg, po relative to indomethacin after 2 hrs; type: functional; in short: as §1
Klebsiella pneumoniae [16] = experiment: Antimicrobial activity against Klebsiella pneumoniae at 50 ug/disk after 24 to 28 hrs; type: functional; conditions: read-out: IZ; in short: as §2
Pseudomonas aeruginosa [17] = experiment: Antimicrobial activity against Pseudomonas aeruginosa at 50 ug/disk after 24 to 28 hrs; type: functional; conditions: read-out: IZ; in short: as §2
Rattus norvegicus [18] = experiment: Antiinflammatory activity against carrageenan-induced paw edema in Sprague-Dawley rat at 15 mg/kg, po relative to indomethacin after 3 hrs; type: functional; in short: as §1
Rattus norvegicus [19] = experiment: Antiinflammatory activity against carrageenan-induced paw edema in Sprague-Dawley rat at 15 mg/kg, po after 1 hr; type: functional; in short: as §1
Escherichia coli [20] = experiment: Antimicrobial activity against Escherichia coli at 50 ug/disk after 24 to 28 hrs; type: functional; conditions: read-out: IZ; in short: as §2
Mus musculus [21] = experiment: Analgesic activity against acetic acid-induced abdominal constriction in Swiss albino mouse at 15 mg/kg, po after 20 mins by writhing test; type: functional, Abdomen; in short: as §5
Staphylococcus aureus [22] = experiment: Antimicrobial activity against Staphylococcus aureus; type: functional; in short: as §3
Mus musculus [23] = experiment: Analgesic activity in Swiss albino mouse assessed as reaction time at 15 mg/kg, po after 30 mins by hot plate test; type: functional; in short: as §4
Klebsiella pneumoniae [24] = experiment: Antimicrobial activity against Klebsiella pneumoniae; type: functional; in short: as §3
Rattus norvegicus [25] = experiment: Antiinflammatory activity against carrageenan-induced paw edema in Sprague-Dawley rat at 15 mg/kg, po after 4 hrs; type: functional; in short: as §1
Candida albicans [26] = experiment: Antimicrobial activity against Candida albicans; type: functional; in short: as §3
Nakaseomyces glabratus = experiment: Antimicrobial activity against Candida glabrata at 50 ug/disk after 5 days; type: functional; conditions: 120 h, read-out: IZ; in short: as §2
Candida albicans [27] = experiment: Antimicrobial activity against Candida albicans at 50 ug/disk after 5 days; type: functional; conditions: 120 h, read-out: IZ; in short: as §2

COc1ccc2c(c1)c(CC(=O)O)c(C)n2C(=O)c1ccc(Cl)cc1 [INDOMETHACIN]
inhibition in vivo at 10 mg/kg (Rattus norvegicus [1]): 58.2% | inhibition in vivo at 10 mg/kg (Rattus norvegicus [2]): 42.6% | inhibition in vivo at 10 mg/kg (Rattus norvegicus [3]): 56.9% | inhibition in vivo at 10 mg/kg (Rattus norvegicus [4]): 46.4%

Nc1n[nH]c2nc3nc4c(c(-c5ccccc5)c3c(=O)n12)CCCC4
inhibition in vivo at 15 mg/kg (Rattus norvegicus [5]): 1.2% | zone of inhibition at 50 µg/disc (Staphylococcus aureus [6]): 21 mm | inhibition in vivo at 15 mg/kg (Rattus norvegicus [7]): 2.8% | inhibition in vivo at 15 mg/kg (Rattus norvegicus [8]): 20.5% | inhibition in vivo at 15 mg/kg (Rattus norvegicus [9]): 17.7% | MIC (Escherichia coli [10]): 30 µg | MIC (Pseudomonas aeruginosa [11]): 30 µg | Time (Mus musculus [12]): 7.62 s | Activity (Mus musculus [13]): 110.44% | Time (Mus musculus [14]): 6.74 s | inhibition in vivo at 15 mg/kg (Rattus norvegicus [15]): 2.1% | zone of inhibition at 50 µg/disc (Klebsiella pneumoniae [16]): 22 mm | zone of inhibition at 50 µg/disc (Pseudomonas aeruginosa [17]): 22 mm | inhibition in vivo at 15 mg/kg (Rattus norvegicus [18]): 6.6% | inhibition in vivo at 15 mg/kg (Rattus norvegicus [19]): 10.1% | zone of inhibition at 50 µg/disc (Escherichia coli [20]): 20 mm | Activity (Mus musculus [21]): 57.1% | MIC (Staphylococcus aureus [22]): 30 µg | Time (Mus musculus [23]): 5.14 s | MIC (Klebsiella pneumoniae [24]): 30 µg | inhibition in vivo at 15 mg/kg (Rattus norvegicus [25]): 9.5%

O=c1[nH]c(=S)[nH]c2nc3c(c(-c4ccccc4)c12)CCCC3
zone of inhibition at 50 µg/disc (Staphylococcus aureus [6]): 13 mm | Time (Mus musculus [12]): 11.12 s | Activity (Mus musculus [13]): 68.47% | Time (Mus musculus [14]): 10.98 s | zone of inhibition at 50 µg/disc (Klebsiella pneumoniae [16]): 14 mm | zone of inhibition at 50 µg/disc (Pseudomonas aeruginosa [17]): 15 mm | zone of inhibition at 50 µg/disc (Escherichia coli [20]): 12 mm | Activity (Mus musculus [21]): 35.4% | Time (Mus musculus [23]): 8.65 s

O=c1c2c(-c3ccccc3)c3c(nc2nc2n(-c4ccccc4)nc(-c4ccccc4)n12)CCCC3
Time (Mus musculus [12]): 11.88 s | Activity (Mus musculus [13]): 8.89% | Time (Mus musculus [14]): 11.62 s | Activity (Mus musculus [21]): 4.6% | Time (Mus musculus [23]): 9.84 s

Cc1n[nH]c2nc3nc4c(c(-c5ccccc5)c3c(=O)n12)CCCC4
zone of inhibition at 50 µg/disc (Staphylococcus aureus [6]): 21 mm | MIC (Candida albicans [26]): 50 µg | zone of inhibition at 50 µg/disc (Nakaseomyces glabratus): 13 mm | MIC (Escherichia coli [10]): 20 µg | MIC (Pseudomonas aeruginosa [11]): 20 µg | Time (Mus musculus [12]): 10.4 s | Activity (Mus musculus [13]): 11.2% | Time (Mus musculus [14]): 8.8 s | zone of inhibition at 50 µg/disc (Klebsiella pneumoniae [16]): 20 mm | zone of inhibition at 50 µg/disc (Pseudomonas aeruginosa [17]): 21 mm | zone of inhibition at 50 µg/disc (Candida albicans [27]): 18 mm | zone of inhibition at 50 µg/disc (Escherichia coli [20]): 20 mm | Activity (Mus musculus [21]): 5.8% | MIC (Staphylococcus aureus [22]): 20 µg | Time (Mus musculus [23]): 8.68 s | MIC (Klebsiella pneumoniae [24]): 20 µg

Nn1c(-c2ccccc2)cn2c(=O)c3c(-c4ccccc4)c4c(nc3nc12)CCCC4
zone of inhibition at 50 µg/disc (Staphylococcus aureus [6]): 19 mm | MIC (Escherichia coli [10]): 20 µg | MIC (Pseudomonas aeruginosa [11]): 20 µg | Time (Mus musculus [12]): 10.67 s | Activity (Mus musculus [13]): 71.76% | Time (Mus musculus [14]): 11.41 s | zone of inhibition at 50 µg/disc (Klebsiella pneumoniae [16]): 22 mm | zone of inhibition at 50 µg/disc (Pseudomonas aeruginosa [17]): 23 mm | zone of inhibition at 50 µg/disc (Escherichia coli [20]): 21 mm | Activity (Mus musculus [21]): 37.1% | MIC (Staphylococcus aureus [22]): 20 µg | Time (Mus musculus [23]): 9.42 s | MIC (Klebsiella pneumoniae [24]): 20 µg

CC(=O)NNc1nc2nc3c(c(-c4ccccc4)c2c(=O)[nH]1)CCCC3
inhibition in vivo at 15 mg/kg (Rattus norvegicus [5]): 22.8% | zone of inhibition at 50 µg/disc (Staphylococcus aureus [6]): 19 mm | MIC (Candida albicans [26]): 50 µg | inhibition in vivo at 15 mg/kg (Rattus norvegicus [7]): 23.9% | inhibition in vivo at 15 mg/kg (Rattus norvegicus [8]): 46.9% | zone of inhibition at 50 µg/disc (Nakaseomyces glabratus): 16 mm | inhibition in vivo at 15 mg/kg (Rattus norvegicus [9]): 45.5% | MIC (Escherichia coli [10]): 20 µg | MIC (Pseudomonas aeruginosa [11]): 20 µg | Time (Mus musculus [12]): 9.22 s | Activity (Mus musculus [13]): 116.83% | Time (Mus musculus [14]): 8.06 s | inhibition in vivo at 15 mg/kg (Rattus norvegicus [15]): 39.2% | zone of inhibition at 50 µg/disc (Klebsiella pneumoniae [16]): 18 mm | zone of inhibition at 50 µg/disc (Pseudomonas aeruginosa [17]): 22 mm | zone of inhibition at 50 µg/disc (Candida albicans [27]): 17 mm | inhibition in vivo at 15 mg/kg (Rattus norvegicus [18]): 55.9% | inhibition in vivo at 15 mg/kg (Rattus norvegicus [19]): 25.9% | zone of inhibition at 50 µg/disc (Escherichia coli [20]): 20 mm | Activity (Mus musculus [21]): 60.4% | MIC (Staphylococcus aureus [22]): 20 µg | Time (Mus musculus [23]): 8.62 s | MIC (Klebsiella pneumoniae [24]): 20 µg | inhibition in vivo at 15 mg/kg (Rattus norvegicus [25]): 21.8%
